Measurements collected from several papers.
Lines come from different studies, so protocols differ.
Target: Serine/threonine-protein kinase pim-1 (PIM1, Homo sapiens, UniProt P11309)

Structure (SMILES) | test | setting | remaining binding
O=C(NCCCN1CCOCC1)c1ccc(Nc2nccc(-c3cc4ccccc4s3)n2)cc1 | binding, competition with immobilised ligand | 1 µM | 85%
O=C1NC(c2ccccn2)Sc2ccccc21 (stereo not shown) | cell-free assay, competition with immobilised ligand | 1 µM | 82%
c1cnn2ncc(-c3ccnc(N4CCC45COC5)n3)c2c1 | binding | 1 µM | 71%
O=C(Nc1c[nH]nc1C(=O)NC1CCNCC1)c1cc(F)cc(F)c1 | binding, competition with immobilised ligand | 1 µM | 100%
N[C@H]1CCN(c2nccc(-c3cnn4ncccc34)n2)C1 | binding | 1 µM | 99%
O=C(O)c1cc(-c2ccc(C3CCNCC3)cc2)c2ccc(-c3ccc(C(F)(F)F)cc3)cc2c1 | cell-free assay, competition with immobilised ligand | 1 µM | 100%
COc1cnc(Nc2cccc(S(N)(=O)=O)c2)nc1N1CCN(c2ccccc2)C(=O)C1 | binding, competition with immobilised ligand | 1 µM | 100%
C[C@@H]1CN(c2ccc3ncc(-c4ccc5[nH]nc(C6CC6)c5c4)n3n2)C[C@H](C)O1 | binding, competition with immobilised ligand | 0.5 µM | 19%
FC(F)(F)Oc1cccc(-c2cnc3ccc(-c4ccncc4)nn23)c1 | cell-free assay, competition with immobilised ligand | 5 µM | 23%
O=C(c1ccc(Nc2ncc(Cl)c(-c3cc4ccccc4s3)n2)cc1)N1CCC(N2CCCC2)CC1 | binding, competition with immobilised ligand | 1 µM | 84%
C[C@H](c1ccc(F)cc1)N(Cc1cccc(C(=O)O)c1)C(=O)c1cnc2ccccc2c1 | cell-free assay, competition with immobilised ligand | 1 µM | 100%
O=C(c1ccc(Nc2nccc(-c3cc4ccccc4s3)n2)cc1)N1CCC(N2CCCC2)CC1 | binding, competition with immobilised ligand | 1 µM | 75%
Cn1nc(C(=O)NCc2ccc(C(=O)O)cc2)cc1-c1ccc2[nH]ccc2c1 | cell-free assay, competition with immobilised ligand | 0.1 µM | 91%
COc1cnc(Nc2cccc(S(N)(=O)=O)c2)nc1N1CCN(c2ccccc2)CC1 | binding, competition with immobilised ligand | 1 µM | 95%
CC1CCCN1c1nccc(-c2cnn3ncccc23)n1 (stereo not shown) | binding | 1 µM | 100%
N#Cc1ccccc1CSc1nnc2c(n1)[nH]c1ccccc12 | binding, competition with immobilised ligand | 10 µM | 90%
Cc1cnn2ncc(-c3ccnc(N(C)C)n3)c2c1 | binding | 1 µM | 80%
CCCCN(CCCC)C(=O)CN1C[C@H](c2cc(OC)c3c(c2)OCO3)[C@@H](C(=O)O)[C@@H]1CC(C)(C)CCC | cell-free assay, competition with immobilised ligand | 1 µM | 100%
C[C@H]1CCN(c2nccc(-c3cnn4ncccc34)n2)C1 | binding | 1 µM | 83%
FC(F)(F)c1ccc2c(c1)nc(-c1cccnc1)n2C1CC1 | cell-free assay, competition with immobilised ligand | 1 µM | 94%
C=CC(=O)N1CCC(C(=O)NCC(=O)N2CCN(c3nc(-c4cnc(N)nc4C(F)F)nc(N4CCOCC4)n3)CC2)CC1 | binding, competition with immobilised ligand | 1 µM | 95%
F[C@@H]1CCN(c2nccc(-c3cnn4ncccc34)n2)C1 | binding | 1 µM | 100%
Cc1cc(C)c(-n2ccn3nc(-c4cccnc4)cc23)cc1NC(=O)c1cc(C#N)cc(S(F)(F)(F)(F)F)c1 | cell-free assay, competition with immobilised ligand | 0.1 µM | 92%
CN(C)c1ncc(F)c(-c2cnn3ncccc23)n1 | binding | 1 µM | 82%
Cc1cc(-n2nc(Cc3cc(F)cc(C(F)(F)F)c3)nc2C)ccc1C(N)=O | cell-free assay, competition with immobilised ligand | 1 µM | 100%
